SMILES strings stand for the structures. Bounds are passed on as bounds.

In ChEMBL document CHEMBL2016503, “Design and synthesis of 4-O-methylhonokiol analogs as inhibitors of cyclooxygenase-2 (COX-2) and PGF₁ production” (Bioorg Med Chem, 2012) one finds inhibition and IC50 data, which are given here for 20 molecules.

Assay [1] deals with T1, Prostaglandin G/H synthase 2 (Homo sapiens) (UniProt P35354).
T1 sequence (whole entry): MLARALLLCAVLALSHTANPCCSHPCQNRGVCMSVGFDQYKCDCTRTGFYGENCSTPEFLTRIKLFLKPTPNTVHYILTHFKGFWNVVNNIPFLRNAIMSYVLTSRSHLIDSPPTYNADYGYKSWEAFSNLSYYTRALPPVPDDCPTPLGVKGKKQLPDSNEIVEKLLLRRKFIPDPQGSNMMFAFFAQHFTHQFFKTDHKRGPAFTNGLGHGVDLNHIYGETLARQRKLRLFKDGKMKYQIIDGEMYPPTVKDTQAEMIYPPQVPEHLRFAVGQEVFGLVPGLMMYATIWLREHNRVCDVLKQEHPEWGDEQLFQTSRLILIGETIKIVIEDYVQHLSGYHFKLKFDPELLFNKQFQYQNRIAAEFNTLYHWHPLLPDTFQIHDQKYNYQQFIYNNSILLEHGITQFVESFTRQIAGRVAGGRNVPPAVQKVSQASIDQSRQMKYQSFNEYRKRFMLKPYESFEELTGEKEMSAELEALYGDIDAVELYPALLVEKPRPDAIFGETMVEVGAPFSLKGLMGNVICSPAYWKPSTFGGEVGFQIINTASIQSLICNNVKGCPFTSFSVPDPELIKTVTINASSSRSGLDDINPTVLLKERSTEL
As to conditions: at 100 nM.

Assay [2] deals with RAW264.7. In words: Inhibition of LPS-induced NO production in mouse RAW264.7 cells after 24 hrs by Griess assay. Format: functional, cell-based. The settings on record: RAW264.7, 24 h. Summed up: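 RAW264.7 macrophages were grown in DMEM with heat-inactivated 10% FBS, penicillin and streptomycin at 37 °C under 5% CO₂. Cells were stimulated with LPS for 24 h with or without compound. Culture medium was mixed with an equal volume of 0.05% sulfanilamide and 0.05% N-(1-naphthyl)ethylenediamine, and absorbance was read at 540 nm. Nitrite was quantified against a sodium nitrite standard curve.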
(Nitrite, measured by Griess reagent, commonly stands in for NO production.)

Assay [3] has as its system RAW264.7. Kind of assay: Cytotoxicity against mouse RAW264.7 cells assessed as cell viability by propidium iodide staining based FACS-flow cytometry. Summed up: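 RAW264.7 macrophages were grown in DMEM with heat-inactivated 10% FBS, penicillin and streptomycin at 37 °C under 5% CO₂. Viability was assessed by propidium iodide nuclear staining at 1 µg/ml, followed by flow cytometry. PI-stained cells were counted as dead.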

Usually inhibition stands for the drop in the measured response relative to a control, in per cent. A lower inhibition goes with little suppression. Usually IC50 stands for the concentration that gives 50% inhibition. Turning to `CCCc1cc(-c2cc(Br)ccc2O)no1`, the inhibition in assay [1] is 35%. The IC50 in the assay on RAW264.7 [2] and in the assay on RAW264.7 [3] was 63 µM in each case.

`C=CCc1cc(Cl)c(O)c(-c2ccc(OC)c(CC=C)c2)c1`: the results for the IC50 in the assay on RAW264.7 [2] and with RAW264.7 [3] were 40 µM and 81 µM, respectively.

In assay [1], `C=CCc1ccc(OC(=O)NCc2ccccc2)c(-c2ccc(OC)c(CC=C)c2)c1` gave an inhibition of 65%. Also, the IC50 in the assay on RAW264.7 [2] and in the assay on RAW264.7 [3] was greater than 100 µM each time.

Take `C=CCc1ccc(O)c(-c2cc(CCC)on2)c1`: in assay [1], the inhibition is 39%. Moreover, the IC50 in the assay with RAW264.7 [2] was found to be 61 µM; in the assay with RAW264.7 [3], 81 µM.

`C=CCc1ccc(O)c(-c2cc(CO)on2)c1` displayed an inhibition in assay [1] of 38%. Also, the IC50 in the assay on RAW264.7 [2] was 36 µM; in the assay with RAW264.7 [3], greater than 50 µM.

In the case of `C=CCc1ccc(OC)c(-c2ccc(OC)c(CC=C)c2)c1`, the inhibition in assay [1] worked out at 46%. Also, the IC50 is 40 µM in the assay on RAW264.7 [2] and greater than 100 µM with RAW264.7 [3].

With `C=CCc1ccc(O)c(-c2ccc(OC)c(CC=C)c2)c1` [METHYLHONOKIOL], in assay [1], the inhibition worked out at 57%. Further, the IC50 in the assay with RAW264.7 [2] is 18 µM; in the assay on RAW264.7 [3] it was 27 µM.

On to `Cc1ccc(-c2cc(C(F)(F)F)nn2-c2ccc(S(N)(=O)=O)cc2)cc1` [CELECOXIB], for which the figures for the IC50 in the assay with RAW264.7 [2] and with RAW264.7 [3] were 12.1 µM and 11.1 µM, respectively.

Turning to `C=CCc1ccc(OC(C)C)c(-c2ccc(OC)c(CC=C)c2)c1`, the inhibition in assay [1] was found to be 23%. In addition, the results for the IC50 in the assay on RAW264.7 [2] and with RAW264.7 [3] were 78 µM and greater than 100 µM, respectively.

For the molecule `C=CCn1cc(-c2cc(CCC)ccc2O)nn1`, the inhibition in assay [1] came to 22%. For the same molecule, the IC50 in the assay on RAW264.7 [2] and with RAW264.7 [3] was greater than 50 µM throughout.

In assay [1], `C=CCc1ccc(OC(C)=O)c(-c2ccc(OC)c(CC=C)c2)c1` came in with an inhibition of 39%. Besides, the IC50 with RAW264.7 [2] was found to be 24 µM; with RAW264.7 [3], 29 µM.

In turn, `C=CCc1ccc(OCC=C(C)C)c(-c2ccc(OC)c(CC=C)c2)c1` gave an inhibition in assay [1] of 44%. Moreover, the IC50 with RAW264.7 [2] and with RAW264.7 [3] was greater than 100 µM in each case.

In turn, `C=CCNC(=O)Oc1ccc(CC=C)cc1-c1ccc(OC)c(CC=C)c1` registered an inhibition in assay [1] of 48%. For the same molecule, the IC50 in the assay with RAW264.7 [2] and in the assay on RAW264.7 [3] was greater than 100 µM in each case.

`COc1ccc(-c2cc(CC=C(C)C)ccc2O)cc1CC=C(C)C`: the inhibition in assay [1] worked out at 41%. Also, the figures for the IC50 with RAW264.7 [2] and in the assay with RAW264.7 [3] were 13 µM and 15 µM, respectively.

In assay [1], `CCCc1ccc(O)c(-c2cn(CC3CCC3)nn2)c1` gave an inhibition of 33%. Also, the IC50 in the assay with RAW264.7 [2] was 33 µM; in the assay on RAW264.7 [3] it was greater than 50 µM.

In assay [1], `COc1ccc(-c2cc(CC3CO3)ccc2O)cc1CC1CO1` (configuration not stated) registered an inhibition of 58%. Further, the IC50 was found to be 24 µM in the assay with RAW264.7 [2] and 64 µM in the assay with RAW264.7 [3].

Turning to `C=CCc1cc(Br)c(O)c(-c2ccc(OC)c(CC=C)c2)c1`, the inhibition in assay [1] stood at 52%. In addition, the IC50 turned out to be 28 µM in the assay on RAW264.7 [2] and 33 µM in the assay on RAW264.7 [3].

Consider `C=CCc1ccc(O)c(-c2ccc(OC)c(CCCO)c2)c1`, for which the IC50 in the assay on RAW264.7 [2] came to 41 µM; in the assay with RAW264.7 [3], 53 µM.

Regarding `C=CCc1ccc(OC(=O)N(C)Cc2ccccc2)c(-c2ccc(OC)c(CC=C)c2)c1`, the inhibition in assay [1] is 63%. In addition, the values for the IC50 in the assay on RAW264.7 [2] and in the assay on RAW264.7 [3] were 33 µM and 44 µM, respectively.

For `CCCc1ccc(O)c(-c2ccc(OC)c(CCC)c2)c1`, the inhibition in assay [1] stood at 46%. In addition, the results for the IC50 with RAW264.7 [2] and with RAW264.7 [3] were 11 µM and 13 µM, respectively.
